UHRF1 MBD2 ctr: UHRF1 methyl-DNA binding inhibition; AID 687016; inhibition, % at 4.4 µM; UHRF1 binding to methylated oligo, TR-FRET; 370,000 compounds, 0.75% hits; in the data active = inhibition above about 21%;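 also: UHRF1 SRA domain binding a hemimethylated CpG hairpin DNA probe; 0% = median of test compound wells and 100% = reference inhibitor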
MBD2 inh: MBD2-methylated oligo binding inhibition; 370,000 compounds, 0.31% hits; inhibition, % at 4.4 µM; TR-FRET, MBD2 binding to methylated oligonucleotide; in the data active = inhibition above about 13%
DSG3 Ab inh: inhibitors of pemphigus antibody binding to human desmoglein-3. P32926. AID 588358. DSG3-coupled beads, scFv-anti-DSG3-GFP binding, flow cytometry; active compounds read low. binding (percent of control), % at 10 µM. 310,000 compounds, 0.48% hits;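 active = binding more than 3 SD below its plate's average and above zero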;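 also: hits lower antibody fragment binding to DSG3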
HCV NS3 hel inh: HCV NS3 helicase inhibition. NS3 helicase DNA unwinding, Cy5 molecular beacon fluorescence. inhibition, % at 10.9 µM. 290,000 compounds, 0.56% hits;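 active = inhibition above the mean of all tested compounds plus 3 SD, set per campaign, cut at about 35% in these data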;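 also: 0% = DMSO wells and 100% = thioflavine S control wells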
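System: HCV NS3 helicase fragment; control set: DMSO and thioflavine S; technique: Cy5 fluorescence at 0 and 60 min, beacon hairpin quenching; reagent: beacon DNA duplex substrate plus ATP; replicates: singlicate; schedule: 1 h reaction at 25 °C, ATP-initiated; medium: MOPS buffer pH 6.5 with MgCl2, DTT, Tween20, BSA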
SUMO1-SIM PPI: modulators of human SUMO1-mediated protein-protein interactions; P63165; SUMO1 binding to a labelled peptide, TR-FRET, 1 h; inhibition, % at 20 µM; 360,000 compounds, 0.33% hits; AID 602429
DNMT1 inh: inhibitors of human DNMT1; P26358; 360,000 compounds, 0.83% hits; inhibition (reported as % activation of signal), % at 10 µM; DNMT1 molecular beacon, Hinp1I cleavage, fluorescence; in the data active = inhibition above about 50%
Target sequence (P26358 504-1616 limits assumed): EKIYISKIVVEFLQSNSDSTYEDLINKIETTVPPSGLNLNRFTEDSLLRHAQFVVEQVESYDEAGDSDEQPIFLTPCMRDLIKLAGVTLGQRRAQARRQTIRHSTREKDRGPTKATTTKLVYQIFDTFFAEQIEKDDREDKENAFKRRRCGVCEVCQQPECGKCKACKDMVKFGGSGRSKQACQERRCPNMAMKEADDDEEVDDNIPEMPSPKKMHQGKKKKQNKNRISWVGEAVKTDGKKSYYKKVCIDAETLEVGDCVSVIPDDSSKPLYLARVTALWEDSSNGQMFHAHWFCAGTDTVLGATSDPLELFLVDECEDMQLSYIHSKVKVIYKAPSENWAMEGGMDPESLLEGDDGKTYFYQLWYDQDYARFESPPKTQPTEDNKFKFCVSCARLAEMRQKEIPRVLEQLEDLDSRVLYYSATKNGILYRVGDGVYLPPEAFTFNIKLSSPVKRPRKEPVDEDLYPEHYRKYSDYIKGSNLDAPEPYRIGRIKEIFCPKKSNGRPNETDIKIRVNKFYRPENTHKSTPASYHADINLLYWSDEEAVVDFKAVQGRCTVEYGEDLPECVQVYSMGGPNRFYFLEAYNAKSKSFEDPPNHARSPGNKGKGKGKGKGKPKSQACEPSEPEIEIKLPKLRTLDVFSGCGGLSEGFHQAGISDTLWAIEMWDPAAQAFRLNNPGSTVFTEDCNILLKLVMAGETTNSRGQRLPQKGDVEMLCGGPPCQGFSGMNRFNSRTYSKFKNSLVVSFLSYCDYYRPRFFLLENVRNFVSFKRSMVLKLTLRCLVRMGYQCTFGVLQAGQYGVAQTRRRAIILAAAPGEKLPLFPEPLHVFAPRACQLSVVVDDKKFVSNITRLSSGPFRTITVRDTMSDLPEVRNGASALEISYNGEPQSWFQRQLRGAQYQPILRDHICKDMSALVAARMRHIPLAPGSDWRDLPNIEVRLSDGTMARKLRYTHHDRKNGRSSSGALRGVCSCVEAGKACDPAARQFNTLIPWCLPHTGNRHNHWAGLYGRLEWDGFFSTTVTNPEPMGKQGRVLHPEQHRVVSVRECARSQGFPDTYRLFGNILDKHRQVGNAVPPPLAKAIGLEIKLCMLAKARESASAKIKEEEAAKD
NS3 helicase cf: HCV NS3 helicase inhibition, confirmation assay. shares compounds with HCV NS3 hel inh. NS3 helicase DNA unwinding, Cy5 molecular beacon fluorescence. inhibition, % at 10.9 µM. 1,600 compounds, 31% hits. AID 1943;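 active = inhibition above the mean of all tested compounds plus 3 SD, cutoff set per campaign, cut at about 36% in these data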
DNA FID counter: counter-screen for HCV NS3 helicase inhibitors: DNA intercalator displacement | shares compounds with HCV NS3 hel inh | DNA fluorescent intercalator displacement, fluorescence | inhibition, % at 7.9 µM | 1,600 compounds, 4% hits | AID 1945;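 also: 0% = vehicle and 100% = reference compound; higher means more displacement of ethidium bromide from the DNA hairpin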
DNA FID DR: DNA intercalator displacement in dose response. shares compounds with HCV NS3 hel inh. fluorescent intercalator displacement from DNA, fluorescence. IC50, µM. 120 tested, under 10 active. AID 2172; call rule not given here
The depositor's hits bear a star; . = no result shown. Most compounds without a hit are left out; they make up all but 2.5% or so of the library. Rule as the data show it, unless noted: active = inhibition above about 37%; inactive = the rest.

SMILES	UHRF1 MBD2 ctr	MBD2 inh	DSG3 Ab inh	HCV NS3 hel inh	SUMO1-SIM PPI	DNMT1 inh	NS3 helicase cf	DNA FID counter	others
N#C/C(=C/c1ccc(-c2cc(C(=O)O)cc(C(=O)O)c2)o1)c1nc2ccccc2s1	.	.	.	36.5*	.	.	82.4*	-15.3
S=c1[nH]nc(-c2ccco2)n1/N=C/c1ccc(Cl)cc1	0.5	-0.5	96.3	32.5	-2.4	1.6	.	.
Cc1ccc2c(c1)N(C(C)C(=O)NCc1ccccn1)C(=O)CO2 (stereo not drawn)	-0.7	-0.3	88.4	6.2	-4.4	1.5	.	.
CCCOc1ccc(/C(O)=C2/C(=O)C(=O)N(c3ccccn3)C2c2ccc(OC)cc2)cc1C (stereo not drawn)	2.1	5.3	105.0	68.6*	-7.7	6.2	90.6*	-43.9	DNA FID DR=>79.4
O=C(Nc1ccc(Cl)c([N+](=O)[O-])c1)c1ccco1	1.8	3.5	118.0	-2.9	-23.9	-0.7	.	.
O=C(Cn1ccc2ccccc2c1=O)NCC1COc2ccccc2O1 (stereo not drawn)	9.4	4.3	96.0	17.2	0.0	-0.7	.	.
COc1ccc(OC)c(NC(=O)CN2C(=O)C3(OCCCO3)c3ccccc32)c1	2.4	5.1	102.1	54.4*	0.8	0.6	-1.8	-22.1
CCOC(=O)[C@H]1[C@H]2COc3ccccc3[C@@H]2N2C(=O)c3cc(Cl)ccc3NC(=O)[C@@]12C	-2.0	2.8	104.0	.	-1.4	-2.0	.	.
COCCn1c(=S)[nH]c2ccc(N(C)C)cc2c1=O	-7.2	-4.3	98.8	39.0*	-11.4	-10.2	-8.7	6.3
Cc1nn(-c2ccccc2)c(C)c1/C=N/n1c(-c2ccncc2)n[nH]c1=S	3.0	-0.8	99.6	1.3	4.6	4.0	.	.
COc1ccc(/C=C\c2onc(C)c2S(=O)(=O)N2CCC(C(=O)NCc3ccco3)CC2)cc1	-0.1	-5.9	98.6	49.9*	-7.8	2.4	-0.5	-17.6
N#Cc1c(-c2cccs2)nc(SCc2ccc(Cl)cc2)[nH]c1=O	4.4	-2.2	102.9	48.1*	9.5	11.1	59.9*	34.7
COc1ccc2c(c1)CCc1c-2n[nH]c1C(=O)NCCC(C)C	-0.8	4.8	100.9	-7.7	2.9	-5.5	.	.
CC1(C)Oc2ccc3ccc(=O)oc3c2/C(=C/NNC(N)=S)C1=O	-5.3	-2.6	90.6	50.6*	-13.6	-3.9	-16.7	-8.4
O=C(O)/C=C/c1ccc2c(-c3ccccc3)onc2c1	-0.8	-6.8	98.5	53.5*	-1.9	0.6	-20.8	6.5
CC1CCc2c(sc(/N=C/c3ccco3)c2C(N)=O)C1 (stereo not drawn)	-3.0	5.2	99.2	36.6*	-8.1	-6.5	-3.6	0.8
Cc1ccc(SCC(=O)NC(=O)NC2CCCC2)c(C)c1	-1.9	-0.9	114.2	.	3.6	0.0	.	.
CNc1ccc(Br)cc(C(=O)/C=C/c2cc(OC)ccc2OC)c1=O	-1.3	0.7	94.2	40.5*	11.0	14.2	61.0*	-9.4	DNA FID DR=>79.4
Cc1cc(C)cc(OCCCOc2cccc3cccnc23)c1	0.6	2.1	112.6	-12.8	-11.0	2.8	.	.
COc1cccc2c(=O)n(CC(=O)Nc3ccccc3)ccc12	0.0	-6.7	93.7	3.4	-4.0	-1.6	.	.
Cc1cc(N=Cc2c(O)ccc3cc(Br)ccc23)no1	-0.2	-3.8	108.0	36.8*	-15.3	-2.9	-10.2	39.4*
O=C(N/N=C/c1ccccc1)c1ccc(NC(=O)c2ccc(F)cc2)cc1	-1.1	3.5	111.2	38.4*	1.5	5.7	-8.9	0.8
Cc1ccc(/C=N/N2CCN(Cc3cccc4ccccc34)CC2)o1	-0.2	1.5	119.2	-10.5	-9.5	-4.7	.	.
Cc1ccc2nc(NC(=O)c3ccc4c(c3)OCO4)sc2c1	8.3	2.5	102.8	1.0	-3.9	10.2	.	.
Clc1cccc(C2Nc3cccc4cccc(c34)N2)c1Cl	-0.1	-3.4	112.5	49.2*	-3.7	-21.5	-11.2	11.4
SMILES	UHRF1 MBD2 ctr	MBD2 inh	DSG3 Ab inh	HCV NS3 hel inh	SUMO1-SIM PPI	DNMT1 inh	NS3 helicase cf	DNA FID counter	others
CSCCC(NC(=O)c1cncc(Br)c1)C(=O)O (stereo not drawn)	1.0	0.2	100.6	39.8*	-3.7	-0.4	0.0	-2.9
Cc1cc2ncn(C3CC(=O)N(C)C3=O)c2cc1C (stereo not drawn)	2.2	1.9	96.9	-1.5	-5.1	-8.0	.	.
Cc1cc(O)c(C(=O)/C=C/c2ccccc2Br)c(=O)o1	-0.5	-2.8	115.2	47.9*	10.0	10.9	17.4	7.1
CCOc1cccc(NC(=O)/C(C#N)=C\c2cn(CC(=O)O)c3ccccc23)c1	4.9	-5.4	112.9	39.9*	-12.1	-9.6	48.9*	-6.7
COc1ccc(CC(=O)Nc2cc(=O)n(C)c(=O)n2C)cc1	1.6	0.8	97.0	55.6*	28.5	3.1	0.5	-1.9
COc1ccc(OC)c(C2C(C(=O)c3cc4ccccc4o3)=C(O)C(=O)N2c2cc(C)on2)c1 (stereo not drawn)	0.0	-2.8	107.2	37.3*	-18.6	4.9	80.1*	-6.3	DNA FID DR=>79.4
CCN1CCN(c2ccc(NC(=O)c3ccc(Cl)c(N4CCCC4=O)c3)cc2)CC1	4.2	-2.3	.	-7.6	-5.8	-2.0	.	.
CCCc1cc(CN2CCOCC2)c(O)c(CN2CCOCC2)c1O	-5.0	-5.2	.	.	-3.3	-2.1	.	.
CC1(C(=O)NS(=O)(=O)c2ccccc2)CCN1C(=O)Cc1ccc(Cl)cc1Cl (stereo not drawn)	-0.5	-5.6	.	.	4.1	13.7	.	.
O=C(c1ccco1)N1CCN(C(=O)c2[nH]ncc2[N+](=O)[O-])CC1	1.1	3.7	103.6	37.3*	13.4	8.1	-16.9	6.4
CN1CCN(c2cc(-c3cccc(C(=O)O)c3)nc3ccnn23)CC1	0.1	0.4	.	.	-3.2	-1.5	.	.
O=C(/C=C/c1ccco1)Nc1nnc(-c2ccco2)s1	-2.2	2.3	97.8	2.2	0.1	29.4	.	.
O=C(CN1C(=O)C2CC=CCC2C1=O)NCC1COc2ccccc2O1 (stereo not drawn)	-0.5	3.9	101.2	85.2*	-0.8	0.8	-18.6	6.4
O=C(O)C(Cc1ccccc1)Nc1ccc([N+](=O)[O-])cc1[N+](=O)[O-] (stereo not drawn)	-4.0	-3.5	95.4	38.4*	-20.2	-6.0	-22.8	4.0
Brc1ccc(CSc2nccn2-c2ccccc2)cc1	5.5	3.0	109.5	-5.2	8.0	0.7	.	.
O=S(=O)(Cc1ccco1)Cc1nc(-c2ccc(Cl)cc2)cs1	1.0	2.7	95.9	43.2*	11.8	-6.3	-14.5	-8.1

Screens deposited in PubChem BioAssay by several laboratories.
